Converted amounts (≈) assume the structure as drawn. The source made the active and inactive calls. The rule behind the calls is not given here.
What was measured:
[1] = Kinetic solubility in pH 7.4 HEPES-BSA buffer at 5 uM incubated for 24 hrs at 20 degC by HPLC method; type: physicochemical; settings: read-out: Kinetic_solubility
Procedure, shortened: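 Compound added from 10 mM DMSO stock to 5 μM in pH 7.4 HEPES-BSA buffer (1 g/L BSA), shaken 24 h at 20 °C. After centrifugation, supernatant concentration measured by HPLC against 5 and 10 μM standards.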

[2] = Thermodynamic solubility in pH 7.4 PBS/Cdx buffer incubated for 24 hrs at 22 degC by HPLC method; type: physicochemical; settings: read-out: Therm_solubility
Procedure, shortened: (§1)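 Powder dissolved to saturation in pH 7.4 PBS (100 mM sodium phosphate, 150 mM NaCl), or in PBS with 10% Cdx, and shaken 24 h. After centrifugation, supernatant quantified by HPLC against a per-compound calibration line prepared from the DMSO stock.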

[3] = target: C-C motif chemokine 2 (Homo sapiens) (UniProt P13500); assay: Binding affinity to CCL2 (unknown origin) assessed as inhibition of CCL2-induced increase in intracellular calcium level in EGFP-tagged CCR2 expressing HEK cells at 10 uM
Mus musculus [4] = assay: Anti-asthma activity in Balb/c mouse model of mouse model of hypereosinophilia assessed as inhibition of eosinophil recruitment at 1400 umol/kg, po dosed intranasally 2 hrs before ovalbumin challenge by hemocytometry; type: functional; settings: in the assay text read “po dosed” for “po dosed intranasally”
Procedure, shortened: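 OVA-sensitized 9-week-old male Balb/c mice (50 μg OVA on 2 mg alum i.p., days 0–2; intranasal OVA 10 μg, days 5–7). Compound at 1400 μmol/kg in PBS/MC 0.5%/Tween 80 0.05% given by gavage 2 h before each challenge. BAL 24 h after the last challenge; eosinophils counted by hemocytometer and Diff-Quick cytospin (≥400 cells); n=6/group.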

Mus musculus [5] = assay: Toxicity in Balb/c mouse model of hypereosinophilia assessed as reduction in spleen weight at 12.6 umol/kg, ip dosed daily 2 hrs before allergen challenge for 3 days and measured 24 hrs after last dose; type: organism-based; settings: in vivo
Procedure, shortened: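 Same OVA model with i.p. dosing 2 h before each of the three challenges: neutraligands 350 μmol/kg in PBS/CMC 1%, AMD3100 12.6 μmol/kg, dexamethasone 2.5 μmol/kg. Body and spleen weight loss recorded 24 h after three daily administrations; n=6/group.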

Mus musculus [6] = assay: Toxicity in Balb/c mouse model of hypereosinophilia assessed as reduction in body weight at 350 umol/kg, ip dosed daily 2 hrs before allergen challenge for 10 days and measured 24 hrs after last dose; type: organism-based; settings: in vivo
Procedure, shortened: (§2)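 Mice given 10 daily administrations at 350 μmol/kg. Monitored for weight loss and for signs of toxicity, including prostration and bristly hair.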

[7] = Stability in presence of GSH assessed as Michael acceptor reactivity by measuring GSH adduct formation after 2 hrs at 37 degC by LC-MS/MS method; type: physicochemical
Procedure, shortened: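 Compound 200 μM with 500 μM reduced GSH in methanol/50 mM carbonate buffer pH 8. Aliquots taken at 1 min and 2 h, diluted 1/40, and analysed by LC-MS/MS for GSH-conjugate formation.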

Mus musculus [8] = assay: Toxicity in Balb/c mouse model of hypereosinophilia assessed as induction of spleen lesions at 350 umol/kg, ip dosed daily 2 hrs before allergen challenge for […] and measured 24 hrs after last dose by Gomori's trichrome staining based histological analysis; type: organism-based; settings: in vivo
Mus musculus [9] = assay: Inhibition of macrophages infiltration in Balb/c mouse model of 8 day model of allergic eosinophilic airway inflammation at 300 nmol/kg dosed intranasally 2 hrs before ovalbumin challenge by hemocytometry; type: functional, organism-based
Mus musculus [10] = assay: Toxicity in Balb/c mouse model of hypereosinophilia assessed as induction of kidney lesions at 350 umol/kg, ip dosed daily 2 hrs before allergen challenge for […] and measured 24 hrs after last dose by Gomori's trichrome staining based histological analysis; type: organism-based; settings: in vivo
[11] = Thermodynamic solubility in pH 7.4 PBS buffer incubated for 24 hrs at 22 degC by HPLC method; type: physicochemical; settings: read-out: Therm_solubility; procedure, shortened: as §1
Mus musculus [12] = assay: Toxicity in Balb/c mouse model of hypereosinophilia assessed as induction of heart lesions at 350 umol/kg, ip dosed daily 2 hrs before allergen challenge for […] and measured 24 hrs after last dose by Gomori's trichrome staining based histological analysis; type: organism-based; settings: in vivo
Mus musculus [13] = assay: Toxicity in Balb/c mouse model of hypereosinophilia assessed as toxic signs at 350 umol/kg, ip dosed daily 2 hrs before allergen challenge for 10 days and measured 24 hrs after last dose; type: organism-based; settings: in vivo; procedure, shortened: as §2

Chain of C-C motif chemokine 2 (Homo sapiens) (P13500 24-99 limits assumed): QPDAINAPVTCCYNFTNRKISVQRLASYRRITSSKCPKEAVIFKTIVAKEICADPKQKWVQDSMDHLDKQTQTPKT

- solubility kinetic at 24 h, 5 µM [1]: > 5 µM
- solubility thermodynamic at 24 h [2]: > 5 mM
- inhibition [3]: inactive
- Stability [7]: Stable
- solubility thermodynamic at 24 h [11]: 36.4 µM (≈ 12 µg/mL)
SMILES: COc1cc(-c2cc(-c3ccc(Cl)cc3)nc(=O)[nH]2)ccc1O
- inhibition in vivo at 1400 µmol/kg (Mus musculus [4]): 62%
- Activity (Mus musculus [5]): Non-Toxic
- Activity (Mus musculus [6]): Non-Toxic
- Activity (Mus musculus [8]): Non-Toxic
- inhibition (Mus musculus [9]): inactive
- Activity (Mus musculus [10]): Non-Toxic
- Activity (Mus musculus [12]): Non-Toxic
- Activity (Mus musculus [13]): Non-Toxic

Reference: ChEMBL document CHEMBL4145692, “Discovery of a Locally and Orally Active CXCL12 Neutraligand (LIT-927) with Anti-inflammatory Effect in a Murine Model of Allergic Airway Hypereosinophilia” (J Med Chem, 2018)
